Bioassay records from PubChem.
XBP1 UPR activ – activators of adaptive arm of unfolded protein response (XBP1); CHO-XBP1 luciferase reporter, IRE1-XBP1 UPR activation, luminescence; percent of tunicamycin response, DMSO as zero; activation, % at 20 µM; 330,000 tested, 0.33% active;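 active = versus positive control, 20 µM dose yields 30% or more activation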
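Material – CHO cell line with stable XBP1 luciferase reporter · Buffer or medium – F12 plus 10% FBS · Compound – single point, 20 µM final compound, 1% DMSO · Schedule – 16-18 h cell attachment at 37 °C, then 6 h compound exposure · Signal – Steady-Glo luminescence read · Benchmarks – high control tunicamycin 10 µg/mL final, low control DMSO vehicle only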
CHOP inhibitor – blocks CHOP induction under ER stress | AID 2732 | 220,000 tested, 3.8% active | CHO-K1 CHOP-promoter luciferase, tunicamycin-induced, 15-18 h | inhibition, % at 10 µM;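 active = compounds that reduced the stress-induced luciferase reporter signal by more than about 70% of percent inhibition, limit read from the data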
CHOP UPR activ – apoptotic UPR (CHOP) activation | CHO-CHOP luciferase reporter, luminescence; percent of tunicamycin response over DMSO baseline | activation, % at 10 µM | 330,000 tested, 0.34% active;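 active = at 10 µM dose, activation of 40% or more, normalized to positive control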
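Test system: CHO CHOP reporter cells. Input: 500 CHO-CHOP cells per well. Medium: F12 with 10% FBS. Technique: luciferase luminescence. Measure: percent activation relative to tunicamycin control. Dosing: 10 µM compound, 0.5% DMSO. Timing: 16-18 h cell attachment, then 6 h compound exposure, 37 °C.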
Fh CTSL1 inh – cathepsin L1 inhibition, PFM18AAP counter-screen | recombinant F. hepatica cathepsin L1, Z-Leu-Arg-MCA fluorescence | inhibition, % at 5.96 µM | 300,000 tested, 0.49% active;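 active = inhibition above the mean of all tested compounds plus 3 SD, set per screening campaign, cut at about 17% in these data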
UCH37 inh – inhibitors of human deubiquitinating enzyme UCH37; purified proteasome/UCH37, Ub-AMC cleavage fluorescence; inhibition, % (no concentration beside the values); 330,000 tested, 0.33% active;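 active = mean inhibition over replicate wells above about 20%, limit read from the data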
Target sequence (Q9Y5K5 whole entry, looked up): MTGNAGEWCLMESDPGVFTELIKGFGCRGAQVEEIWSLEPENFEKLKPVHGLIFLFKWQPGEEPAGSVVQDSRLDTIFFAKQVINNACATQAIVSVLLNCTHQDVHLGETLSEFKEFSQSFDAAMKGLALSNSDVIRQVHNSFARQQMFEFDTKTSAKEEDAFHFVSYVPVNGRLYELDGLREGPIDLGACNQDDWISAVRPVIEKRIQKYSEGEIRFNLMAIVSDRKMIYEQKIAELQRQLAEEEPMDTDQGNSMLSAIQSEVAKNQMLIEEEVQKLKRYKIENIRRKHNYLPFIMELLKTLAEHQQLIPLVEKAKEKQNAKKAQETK
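system = Proteasome-associated human UCH37 deubiquitinase | amount = 0.15 nM proteasome as dispensed | medium = pH 7.4 Tris-HCl (50 mM) with ovalbumin, ATP-MgCl2, DTT | incubation = 30 min preincubation with enzyme, 25 min cleavage at room temperature | detection = AMC fluorescence 355/460 nm | read-out basis = percent inhibition | controls = no-proteasome and no-compound wells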
A number is an active result; . = inactive; / = not tested or not shown. Many of the other results were omitted from the sample, so hits are more common in it than they were.

SMILES | XBP1 UPR activ | CHOP inhibitor | CHOP UPR activ | Fh CTSL1 inh | UCH37 inh
C=CCNc1nc(-c2ccc([N+](=O)[O-])cc2)cs1 | . | . | . | . | .
COc1nc(Nc2ccc([N+](=O)[O-])cc2)nc(NC2CCCCC2)n1 | . | 82 | . | . | .
NC(=S)N/N=C/c1c(O)c(Br)cc2oc3c(c12)CCCC3 | . | . | . | 22 | /
CC(=NNS(=O)(=O)c1ccccc1)c1ccc(NC(=O)C2CC2)cc1 | / | / | / | / | .
CN(Cc1ccc(-n2cccn2)cc1)C(=O)c1cnn2c1NC(c1ccco1)CC2C(F)(F)F (stereo not drawn) | / | 76 | / | / | .
CCOC(=O)Nc1ccc(OC)cc1S(=O)(=O)N1CCCCC1 | . | . | . | . | 29.3
CC(C)CCOc1ccc(Cl)cc1CN1CCOCC1 | . | 82.9 | . | . | .
C#C[C@]1(O)CC[C@H]2[C@@H]3CCc4cc(OC5CCCC5)ccc4[C@H]3CC[C@@]21C | . | . | . | . | .
Cc1ccc(C(=O)c2no[n+]([O-])c2C(=O)c2ccc(C)cc2)cc1 | . | 82 | . | . | .
Cc1cc(C)n(N=Cc2c[nH]c3ccccc23)c(=O)c1C#N | / | / | / | / | .
CC(C)(C)OC(=O)N[C@@H](Cc1ccccc1)c1nnc(S(=O)(=O)Cc2cccc(F)c2)o1 | . | . | . | 31 | .
CC(C)(C)c1ccc(NC(=O)Nc2ccc3ccccc3n2)cc1 | . | 85.3 | . | . | .
COc1ccc(OC)c(C=NNC(=O)c2ccc(=O)[nH]n2)c1 | / | / | / | / | .
Cc1ccc(S(=O)(=O)N(C)Cc2nc(-c3ccncc3)no2)cc1 | . | . | . | . | .
COc1ccc(Br)cc1C=NNC(=O)C(c1ccncc1)N1CCOCC1 (stereo not drawn) | / | / | / | / | .
O=S1(=O)N=C(NN=Cc2cccs2)c2ccccc21 | / | / | / | / | .
CN1CCN(C(=O)/C(=C\c2ccccc2)c2ccccc2)CC1 | . | . | . | . | .
COc1ccc(/C=C2\Oc3cc(OCC(=O)N4CCC[C@H]4C(=O)O)ccc3C2=O)c(OC)c1 | . | / | . | . | .
NC(N)=NN=Cc1ccc(OCc2ccc(Cl)cc2)cc1 | / | / | / | / | .
CC(=NNC(=O)c1cc(-c2ccncc2)nc2ccccc12)c1ccc(N2CCOCC2)cc1 | / | / | / | / | .
CCOc1ccc(-c2csc(/C(C#N)=C\c3ccc(O)c([N+](=O)[O-])c3)n2)cc1 | . | 94 | . | . | .
COc1ccc(CN(CCC(c2ccccc2)c2ccc(OC(C)C)cc2)C(=O)CCl)cc1OC (stereo not drawn) | . | 110 | . | 36 | .
COc1cccc(C(C)=NNc2ncc(Cl)cc2Cl)c1 | / | / | / | / | .
Cc1cc(=O)n2nc(N3CCC(C(=O)N4CCN(Cc5ccccc5)CC4)CC3)sc2n1 | . | . | . | . | 24
COc1cc(NC(=O)c2cc3sccc3n2C)cc(OC)c1 | . | 75.0 | . | . | .
SMILES | XBP1 UPR activ | CHOP inhibitor | CHOP UPR activ | Fh CTSL1 inh | UCH37 inh
COc1ccccc1OCCn1cc(/C=N/NC(N)=S)c2ccccc21 | . | . | . | 95 | /
Cc1ccc(-n2ncc(N(C)C)c(Cl)c2=O)cc1 | . | . | . | . | .
Cn1ncc(Cl)c1C(=O)Nc1cccc(Cl)c1 | . | . | . | . | .
COc1cccc(-c2nc(C(N)=O)c3[nH]c(=O)n(-c4cccc(Cl)c4)c3n2)c1OC | . | . | . | . | .
COc1ccc(CNCCC(c2ccc(F)cc2)c2ccc(OC(C)C)cc2)cc1OC (stereo not drawn) | . | 82 | . | . | /
Cc1cc(C)c(C)c(S(=O)(=O)NCC(=O)Nc2sc3c(c2C(N)=O)CCCC3)c1C | . | 95 | . | . | .
COc1cc(C=NNC(=O)c2cccc3ccccc23)ccc1OCC(N)=O | / | / | / | / | .
O=C(CSc1ccc(C=NNC(=O)c2cccc(F)c2)o1)Nc1ccccc1 | / | / | / | / | .
CCCN1Cc2cccc(C(=O)Nc3ccc4c(c3)OCCO4)c2C1=O | . | 77.7 | . | . | .
Cc1cc(NS(=O)(=O)c2ccc(NC(=O)c3cc4cc(Br)ccc4oc3=O)cc2)no1 | . | 91 | . | . | .
CC(C)(C)c1ccc(C(=O)Oc2ccc3c(c2)OCC3=O)cc1 | . | . | . | . | .
CCc1ccc(C=NNC(=O)c2cc(-c3ccccc3OC)nc3ccccc23)s1 | / | / | / | / | .
Cn1c(=O)c2c(SCC(=O)N3CCCc4ccccc43)nc(CC(C)(C)C)nc2n(C)c1=O | . | 84.2 | . | . | /
